Data from ChEMBL document CHEMBL1153433, “Design and synthesis of 2-amino-4-methylpyridine analogues as inhibitors for inducible nitric oxide synthase and in vivo evaluation of [18F]6-(2-fluoropropyl)-4-methyl-pyridin-2-amine as a potential PET tracer for inducible nitric oxide synthase” (J Med Chem, 2009).

How the values were obtained:
Brain [1] = assay: Biodistribution in LPS treated C57BL/6N mouse brain at 50 uCi/110 uL, iv administered 6 hrs […] LPS challenge measured after 1 hr post drug dose; assay type: ADME, organism-based; settings: in vivo
Summary of the method: (§1)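 Male C57BL/6N mice aged 6-8 weeks received E. coli O127:B8 LPS in PBS, 10 mg/kg i.v., 6 h before tracer. Tracer ~50 μCi in 10% ethanol/saline, i.v. tail vein. Sacrifice was at 5 min, 30 min, 1 h or 2 h post-injection. Organs were weighed and gamma-counted with injectate standards. Data are %ID/g, mean ± SD, n = 4.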

Liver [2] = assay: Biodistribution in C57BL/6N mouse liver at 50 uCi/110 uL, iv after 30 mins; assay type: ADME, organism-based; settings: in vivo, 0.5 h
Summary of the method: (§2)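 Untreated (control) male C57BL/6N mice aged 6-8 weeks. HPLC-purified tracer, ~50 μCi in 10% ethanol/saline, given i.v. via the tail vein. Mice were sacrificed at 5 min, 30 min, 1 h and 2 h post-injection. Tissues were removed, weighed and gamma-counted against diluted injectate standards. Data are %ID/g, mean ± SD, n = 4.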

Blood [3] = assay: Biodistribution in LPS treated C57BL/6N mouse blood at 50 uCi/110 uL, iv administered 6 hrs […] LPS challenge measured after 2 hrs post drug dose; assay type: ADME, organism-based; settings: in vivo; summary of the method: as §1
Muscle tissue [4] = assay: Biodistribution in LPS treated C57BL/6N mouse muscle at 50 uCi/110 uL, iv administered 6 hrs […] LPS challenge measured after 5 mins post drug dose; assay type: ADME, organism-based; settings: in vivo
Summary of the method: (§3)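 Male C57BL/6N mice, 6-8 weeks; LPS (E. coli O127:B8) in PBS, 10 mg/kg i.v., given 6 h before tracer. HPLC-purified [18F]tracer ~50 μCi in 10% ethanol/saline i.v. via tail vein. Killed at 5 min, 30 min, 1 h or 2 h; tissues weighed and gamma-counted against diluted injectate standards. Reported as %ID/g, mean ± SD, n = 4.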

Brain [5] = assay: Biodistribution in LPS treated C57BL/6N mouse brain at 50 uCi/110 uL, iv administered 6 hrs […] LPS challenge measured after 2 hrs post drug dose; assay type: ADME, organism-based; settings: in vivo; summary of the method: as §1
Muscle tissue [6] = assay: Biodistribution in C57BL/6N mouse muscle at 50 uCi/110 uL, iv after 2 hrs; assay type: ADME, organism-based; settings: in vivo; summary of the method: as §2
Lung [7] = assay: Biodistribution in C57BL/6N mouse lung at 50 uCi/110 uL, iv after 1 hr; assay type: ADME, organism-based; settings: in vivo; summary of the method: as §2
Liver [8] = assay: Biodistribution in C57BL/6N mouse liver at 50 uCi/110 uL, iv after 2 hrs; assay type: ADME, organism-based; settings: in vivo; summary of the method: as §2
Bone [9] = assay: Biodistribution in C57BL/6N mouse bone at 50 uCi/110 uL, iv after 2 hrs; assay type: ADME, organism-based, Bone element; settings: in vivo; summary of the method: as §2
Bone [10] = assay: Biodistribution in LPS treated C57BL/6N mouse bone at 50 uCi/110 uL, iv administered 6 hrs […] LPS challenge measured after 5 mins post drug dose; assay type: ADME, organism-based, Bone element; settings: in vivo; summary of the method: as §1
Heart [11] = assay: Biodistribution in LPS treated C57BL/6N mouse heart at 50 uCi/110 uL, iv administered 6 hrs […] LPS challenge measured after 30 mins post drug dose; assay type: ADME, organism-based; settings: in vivo, 0.5 h; summary of the method: as §1
Lung [12] = assay: Biodistribution in C57BL/6N mouse lung at 50 uCi/110 uL, iv after 30 mins; assay type: ADME, organism-based; settings: in vivo, 0.5 h; summary of the method: as §2
Kidney [13] = assay: Biodistribution in C57BL/6N mouse kidney at 50 uCi/110 uL, iv after 5 mins; assay type: ADME, organism-based; settings: in vivo; summary of the method: as §2
Muscle tissue [14] = assay: Biodistribution in LPS treated C57BL/6N mouse muscle at 50 uCi/110 uL, iv administered 6 hrs […] LPS challenge measured after 1 hr post drug dose; assay type: ADME, organism-based; settings: in vivo; summary of the method: as §3
Liver [15] = assay: Biodistribution in C57BL/6N mouse liver at 50 uCi/110 uL, iv after 1 hr; assay type: ADME, organism-based; settings: in vivo; summary of the method: as §2
Heart [16] = assay: Biodistribution in LPS treated C57BL/6N mouse heart at 50 uCi/110 uL, iv administered 6 hrs […] LPS challenge measured after 1 hr post drug dose; assay type: ADME, organism-based; settings: in vivo; summary of the method: as §1
Liver [17] = assay: Biodistribution in LPS treated C57BL/6N mouse liver at 50 uCi/110 uL, iv administered 6 hrs […] LPS challenge measured after 5 mins post drug dose; assay type: ADME, organism-based; settings: in vivo; summary of the method: as §3
Bone [18] = assay: Biodistribution in LPS treated C57BL/6N mouse bone at 50 uCi/110 uL, iv administered 6 hrs before LPS challenge measured after 1 hr post drug dose; assay type: ADME, organism-based, Bone element; settings: in vivo, in the assay text read “6 hrs after LPS challenge” for “6 hrs before LPS challenge”; summary of the method: as §1
Heart [19] = assay: Biodistribution in C57BL/6N mouse heart at 50 uCi/110 uL, iv after 2 hrs; assay type: ADME, organism-based; settings: in vivo; summary of the method: as §2
Brain [20] = assay: Biodistribution in LPS treated C57BL/6N mouse brain at 50 uCi/110 uL, iv administered 6 hrs […] LPS challenge measured after 30 mins post drug dose; assay type: ADME, organism-based; settings: in vivo, 0.5 h; summary of the method: as §1
Kidney [21] = assay: Biodistribution in LPS treated C57BL/6N mouse kidney at 50 uCi/[…], iv administered […] measured after 5 mins post drug dose; assay type: ADME, organism-based; settings: in vivo; summary of the method: as §3
Blood [22] = assay: Biodistribution in LPS treated C57BL/6N mouse blood at 50 uCi/110 uL, iv administered 6 hrs […] LPS challenge measured after 5 mins post drug dose; assay type: ADME, organism-based; settings: in vivo; summary of the method: as §1
Kidney [23] = assay: Biodistribution in LPS treated C57BL/6N mouse kidney at 50 uCi/110 uL, iv administered 6 hrs […] LPS challenge measured after 30 mins post drug dose; assay type: ADME, organism-based; settings: in vivo, 0.5 h; summary of the method: as §3
Blood [24] = assay: Biodistribution in C57BL/6N mouse blood at 50 uCi/110 uL, iv after 1 hr; assay type: ADME, organism-based; settings: in vivo; summary of the method: as §2
Muscle tissue [25] = assay: Biodistribution in LPS treated C57BL/6N mouse muscle at 50 uCi/110 uL, iv administered 6 hrs […] LPS challenge measured after 2 hrs post drug dose; assay type: ADME, organism-based; settings: in vivo; summary of the method: as §3
Heart [26] = assay: Biodistribution in C57BL/6N mouse heart at 50 uCi/110 uL, iv after 1 hr; assay type: ADME, organism-based; settings: in vivo; summary of the method: as §2
Bone [27] = assay: Biodistribution in C57BL/6N mouse bone at 50 uCi/110 uL, iv after 30 mins; assay type: ADME, organism-based, Bone element; settings: in vivo, 0.5 h; summary of the method: as §2
Muscle tissue [28] = assay: Biodistribution in LPS treated C57BL/6N mouse muscle at 50 uCi/110 uL, iv administered 6 hrs […] LPS challenge measured after 30 mins post drug dose; assay type: ADME, organism-based; settings: in vivo, 0.5 h; summary of the method: as §3
Kidney [29] = assay: Biodistribution in C57BL/6N mouse kidney at 50 uCi/110 uL, iv after 1 hr; assay type: ADME, organism-based; settings: in vivo; summary of the method: as §2
Liver [30] = assay: Biodistribution in LPS treated C57BL/6N mouse liver at 50 uCi/110 uL, iv administered 6 hrs […] LPS challenge measured after 2 hrs post drug dose; assay type: ADME, organism-based; settings: in vivo; summary of the method: as §3
Heart [31] = assay: Biodistribution in LPS treated C57BL/6N mouse heart at 50 uCi/110 uL, iv administered 6 hrs […] LPS challenge measured after 5 mins post drug dose; assay type: ADME, organism-based; settings: in vivo; summary of the method: as §1
Brain [32] = assay: Biodistribution in C57BL/6N mouse brain at 50 uCi/110 uL, iv after 1 hr; assay type: ADME, organism-based; settings: in vivo; summary of the method: as §2
[33] = Metabolic stability in Sprague-Dawley rat whole blood at 400 uCi after 2 hrs; assay type: ADME, tissue-based; settings: read-out: Stability
Summary of the method: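 Heparinized whole blood (5 mL) from a mature male Sprague-Dawley rat incubated with ~400 μCi [18F]tracer at 37 °C for 5 min to 2 h. Aliquots lysed with 3 volumes of ethanol and centrifuged; supernatant and pellet gamma-counted. Supernatant species analysed by silica TLC (ethyl acetate), identified by co-elution with non-radioactive standard.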

Brain [34] = assay: Biodistribution in C57BL/6N mouse brain at 50 uCi/110 uL, iv after 5 mins; assay type: ADME, organism-based; settings: in vivo; summary of the method: as §2

Drug uptake (Brain [1]): 0.19 % ID/g
Drug uptake (Liver [2]): 10.7 % ID/g
Drug uptake (Blood [3]): 0.23 % ID/g
Drug uptake (Muscle tissue [4]): 1.64 % ID/g
Drug uptake (Brain [5]): 0.07 % ID/g
Drug uptake (Muscle tissue [6]): 0.34 % ID/g
Drug uptake (Lung [7]): 0.31 % ID/g
Drug uptake (Liver [8]): 0.74 % ID/g
Drug uptake (Bone [9]): 5.59 % ID/g
Drug uptake (Bone [10]): 1.59 % ID/g
Drug uptake (Heart [11]): 1.02 % ID/g
Drug uptake (Lung [12]): 1.14 % ID/g
Drug uptake (Kidney [13]): 20.6 % ID/g
Drug uptake (Muscle tissue [14]): 0.78 % ID/g
Drug uptake (Liver [15]): 2.59 % ID/g
Drug uptake (Heart [16]): 0.41 % ID/g
Drug uptake (Liver [17]): 24.6 % ID/g
Drug uptake (Bone [18]): 4.3 % ID/g
Drug uptake (Heart [19]): 0.08 % ID/g
Drug uptake (Brain [20]): 0.52 % ID/g
Drug uptake (Kidney [21]): 26.7 % ID/g
Drug uptake (Blood [22]): 3.69 % ID/g
Drug uptake (Kidney [23]): 10.9 % ID/g
Drug uptake (Blood [24]): 0.31 % ID/g
Drug uptake (Muscle tissue [25]): 0.23 % ID/g
Drug uptake (Heart [26]): 0.19 % ID/g
Drug uptake (Bone [27]): 2.26 % ID/g
Drug uptake (Muscle tissue [28]): 1.06 % ID/g
Drug uptake (Kidney [29]): 2.2 % ID/g
Drug uptake (Liver [30]): 0.42 % ID/g
Drug uptake (Heart [31]): 2.03 % ID/g
Drug uptake (Brain [32]): 0.11 % ID/g
remaining at 2 h, 400 uCi [33]: 75%
Drug uptake (Brain [34]): 1.6 % ID/g
Structure (SMILES): Cc1cc(N)nc(CC(C)[18F])c1 (centres undefined)
